Experimental data reported in PMC9163588 (The Journal of Biological Chemistry, 2022).
Where a chain is given by its changes, count along the chain named.

Key:
PhlH [1] = biological target: T1, PhlH (Pseudomonas fluorescens, UniProt Q4JIX5, L186A); test: isothermal titration calorimetry; type: binding
T1 sequence (Q4JIX5 1-225 L186A): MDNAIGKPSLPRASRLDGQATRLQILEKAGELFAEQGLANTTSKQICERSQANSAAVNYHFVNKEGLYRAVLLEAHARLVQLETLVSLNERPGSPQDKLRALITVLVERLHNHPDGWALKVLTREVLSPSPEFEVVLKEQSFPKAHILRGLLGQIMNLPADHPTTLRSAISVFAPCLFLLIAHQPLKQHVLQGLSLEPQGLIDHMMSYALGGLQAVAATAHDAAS
How it was run: (§1)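 N-terminally His6-tagged full-length PhlH from P. fluorescens 2P24, with point mutants made by site-directed mutagenesis. Expressed in E. coli Rosetta (DE3) (0.2 mM IPTG, 16 °C, 20 h), then Ni-NTA and gel filtration. ITC at 25 °C in degassed 20 mM Tris-HCl pH 8.0, 100 mM NaCl, 0.5% DMSO. Cell held 0.05–0.1 mM protein; syringe held 0.5–1 mM test compound. First 0.4 µl injection discarded, then 19 × 2.0 µl injections at 2-min spacing. Dilution heats subtracted; one-site fit gave Kd.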

PhlH [2] = biological target: T2, PhlH (Pseudomonas fluorescens, UniProt Q4JIX5, H76A); test: isothermal titration calorimetry; type: binding
T2 sequence (Q4JIX5 1-225 H76A): T1 sequence (Q4JIX5 1-225 L186A)
How it was run: as §1

PhlH [3] = biological target: T3, PhlH (Pseudomonas fluorescens, UniProt Q4JIX5, F173A); test: isothermal titration calorimetry; type: binding
T3 sequence (Q4JIX5 1-225 F173A): T1 sequence (Q4JIX5 1-225 L186A)
How it was run: as §1

PhlH [4] = biological target: T4, PhlH (Pseudomonas fluorescens, UniProt Q4JIX5, V190A); test: isothermal titration calorimetry; type: binding
T4 sequence (Q4JIX5 1-225 V190A): T1 sequence (Q4JIX5 1-225 L186A)
How it was run: as §1

PhlH [5] = biological target: T5, PhlH (Pseudomonas fluorescens, UniProt Q4JIX5, R124A); test: isothermal titration calorimetry; type: binding
T5 sequence (Q4JIX5 1-225 R124A): T1 sequence (Q4JIX5 1-225 L186A)
How it was run: as §1

PhlH [6] = biological target: T6, PhlH (Pseudomonas fluorescens, UniProt Q4JIX5, L85A); test: isothermal titration calorimetry; type: binding
T6 sequence (Q4JIX5 1-225 L85A): T1 sequence (Q4JIX5 1-225 L186A)
How it was run: as §1

PhlH R124A = biological target: T7, PhlH R124A (Pseudomonas fluorescens 2P24, UniProt Q4JIX5 1-225, R124A); test: EMSA
T7 sequence: T1 sequence (Q4JIX5 1-225 L186A) with R124A

In the case of CC(=O)c1c(O)cc(O)c(C(C)=O)c1O [2,4-DAPG], the Kd (PhlH [1]) is reported as 15.4 µM, the Kd (PhlH [2]) is reported as 10.9 µM and the Kd (PhlH [3]) is reported as 20.2 µM. It also gave a Kd (PhlH [4]) of 24.3 µM, a Kd (PhlH [5]) of 13.2 µM and a Kd (PhlH [6]) of 39 µM.

B1: F1 (phlG operator / upstream region) (dsDNA)
DNA 1: TAGTTCTAATTCAAATTTGACTTTTTATTT
DNA 2: AAATAAAAAGTCAAATTTGAATTAGAACTA
B1: no binding (PhlH R124A).
